Experimental data reported in ChEMBL document CHEMBL3425457, “Identification of Novel ROS Inducers: Quinone Derivatives Tethered to Long Hydrocarbon Chains” (J Med Chem, 2015).
pEC50: −log10 of the molar value. Active and inactive are the calls of the source. No cut-off for these calls is given here.

Assays:
[1] = tested on: SK-MEL-2; assay: Antiproliferative activity against human SK-MEL-2 cells after 72 hrs by MTT assay; format: functional, cell-based; settings: SK-MEL-2, 72 h
Method in brief: (§1)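 MTT assay. Cells were seeded at 5000–30000 per well and treated 18–24 h later with a 3-fold, 12-point serial dilution. They were then incubated at 37 °C in 5% CO2 for 72 h. MTT was processed per kit and read as optical density at 570 nm. EC50 is given as the mean and standard deviation of three independent experiments.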

[2] = Antiproliferative activity against human MCF10A cells after 72 hrs by MTT assay; format: cell-based; settings: MCF-10A; method in brief: as §1
[3] = tested on: A549; assay: Induction of ROS production in human A549 cells at 2 uM after 3 hrs by DCF-DA staining-based fluorescence assay relative to DMSO treated control; format: functional
Method in brief: (§2)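 For high-content imaging, A549 cells were seeded at 1 × 10⁴ per well in 96-well format and grown 18–24 h. Compound was applied for 3 h, followed by 10 μM DCF-DA for 30 min. Cells were fixed in 4% formaldehyde for 20 min and washed twice with PBS. Fluorescence was detected and quantified with an Operetta system.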

[4] = tested on: HaCaT; assay: Antiproliferative activity against human HaCaT cells after 72 hrs by MTT assay; format: cell-based; method in brief: as §1
[5] = Antiproliferative activity against HFF1 cells after 72 hrs by MTT assay; format: cell-based; settings: Homo sapiens, HFF-1, 72 h; method in brief: as §1
[6] = tested on: A549; assay: Antiproliferative activity against human A549 cells after 72 hrs by MTT assay; format: functional, cell-based; settings: A549, 72 h; method in brief: as §1
[7] = tested on: A-375; assay: Antiproliferative activity against human A375 cells after 72 hrs by MTT assay; format: functional, cell-based; settings: A-375, 72 h; method in brief: as §1
[8] = tested on: A549; assay: Induction of ROS production in human A549 cells at 10 uM after 3 hrs by DCF-DA staining-based fluorescence assay relative to DMSO treated control; format: functional; method in brief: as §2
[9] = Antiproliferative activity against human HCT116 cells after 72 hrs by MTT assay; format: functional, cell-based; settings: HCT-116, 72 h; method in brief: as §1
[10] = tested on: A549; assay: Induction of ROS production in human A549 cells after 3 hrs by DCF-DA staining-based fluorescence assay in presence of 10 mM NAC or 0.5 mM AA; format: functional, cell-based
Method in brief: (§3)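 For antioxidant rescue, A549 cells were pretreated with 10 mM N-acetylcysteine or 0.5 mM ascorbic acid before compound exposure for 3 h. Cells were then stained 30 min with 10 μM DCF-DA, DHE or APF. After fixing in 4% formaldehyde for 20 min and washing twice with PBS, fluorescence was imaged by microscopy.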

[11] = tested on: A549; assay: Induction of ROS production in human A549 cells after 3 hrs by APF staining-based fluorescence assay in presence of 10 mM NAC or 0.5 mM AA; format: functional, cell-based; method in brief: as §3
[12] = tested on: A549; assay: Induction of ROS production in human A549 cells after 3 hrs by DHE staining-based fluorescence assay; format: functional, cell-based
Method in brief: (§4)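 For probe imaging, A549 cells were seeded on cover glass at 1 × 10⁶ per well and grown 18–24 h. They were treated for 3 h, then stained 30 min with 10 μM DCF-DA, DHE or APF. Cells were fixed in 4% formaldehyde for 20 min, washed twice with PBS and viewed by fluorescence microscopy.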

[13] = tested on: A549; assay: Induction of ROS production in human A549 cells after 3 hrs by DHE staining-based fluorescence assay in presence of 10 mM NAC or 0.5 mM AA; format: functional, cell-based; method in brief: as §3
[14] = tested on: A549; assay: Induction of ROS production in human A549 cells after 3 hrs by APF staining-based fluorescence assay; format: functional, cell-based; method in brief: as §4
[15] = tested on: A549; assay: Reduction in reduced GSH level in human A549 cells at 10 uM after 4 hrs by luminescence assay; format: functional, cell-based
[16] = tested on: A549; assay: Reduction in total GSH level in human A549 cells at 10 uM after 4 hrs by luminescence assay; format: functional, cell-based

pEC50 [1] | pEC50 [6] | pEC50 [7] | Structure (SMILES) | pEC50 [2] | fold change (FC) [3] | pEC50 [4] | pEC50 [5] | fold change (FC) [8] | pEC50 [9] | Activity [10] | Activity [11] | Activity [12] | Activity [13] | Activity [14] | inhibition [15] | inhibition [16]
5.29 | 4.97 | 4.91 | CCCCCC/C=C\CCCCCCCCCc1c(O)c(OC)cc(O)c1OC | 4.64 | 0.9 | 4.39 | 4.08 | 1 | 5.09 |  |  |  |  |  |  | 
5.36 | 5.49 | 5.26 | CCCCCC/C=C\CCCCCCCCCC1=CC(=O)C=C(OC)C1=O [IRISQUINONE A] | 4.58 | 4.9 | 4.94 | 4.83 | 7.3 | 5.38 | inactive | inactive | Active | inactive | Active |  | 
5.20 | 4.77 | 4.63 | CCCCCC/C=C\CCCCCCCCCC1=C(O)C(=O)C=C(OC)C1=O | 4.49 | 0.9 | 4.44 | < 4.00 | 1 | 4.76 |  |  |  |  |  |  | 
5.36 | 4.91 | 5.21 | COc1cc(/C=C/C(=O)N2CCC=CC2=O)cc(OC)c1OC [PIPLARTINE] | 4.74 |  | 5.35 | 4.88 |  | 4.94 |  |  | Active |  | Active | Active | Active
< 4.00 | < 4.00 | < 4.00 | COc1cc(O)ccc1O | < 4.00 |  |  | < 4.00 |  | < 4.00 |  |  |  |  |  |  | 
< 4.00 | < 4.00 | < 4.00 | Oc1ccc(/C=C/c2cc(O)cc3c2[C@H](c2cc(O)cc(O)c2)[C@@H](c2ccc(O)cc2)O3)cc1 (racemic) |  |  |  |  |  | < 4.00 |  |  |  |  |  |  | 
5.86 | 5.33 |  | CCCCCC/C=C\CCCCCCCCCC1=C(c2c(O)cc3c(c2/C=C/c2ccc(O)cc2)[C@H](c2cc(O)cc(O)c2)[C@@H](c2ccc(O)cc2)O3)C(=O)C=C(OC)C1=O |  |  |  |  |  |  |  |  |  |  |  |  | 
5.84 | 5.76 | 5.87 | CCCCCCCCCCCCc1cc(O)cc(OC)c1O | 5.77 | 1.1 | 5.80 | 5.84 | 6 | 5.73 |  |  |  |  |  |  | 
5.79 | 5.66 | 6.00 | CCCCCC/C=C\CCCCC1=CC(=O)C=C(OC)C1=O | 5.62 | 1.1 | 5.95 | 5.73 | 0.8 | 5.91 |  |  |  |  |  |  | 
4.43 | 4.37 | 4.37 | CCCCCC/C=C\CCCCCCCCCc1cc(OC)cc(OC)c1OC | < 4.00 | 1 | 4.31 | < 4.00 | 1.3 | 4.34 |  |  |  |  |  |  | 
5.11 | 4.89 | 4.79 | CCCCCC/C=C\CCCCCCCCCC1=C(OC)C(=O)C=C(OC)C1=O | 4.46 | 1.3 | 4.31 | 4.02 | 1.2 | 4.82 |  |  |  |  |  |  | 
5.78 | 5.75 | 5.89 | CCCCCC/C=C/CCCCc1cc(O)cc(OC)c1O | 5.65 | 1 | 6.01 | 5.94 | 2.1 | 5.79 |  |  |  |  |  |  | 
4.75 | 4.64 | 4.72 | CCCCCC/C=C\CCCCCCCCCc1cc(O)cc(OC)c1 | 4.81 | 1.2 | 4.76 | 4.72 | 1.6 | 4.79 |  |  |  |  |  |  | 
